This note sets out measurements from article PMC3204787 (Biochemistry, 2011).

Assay [1] concerns the target T1, HIV-1 RT Q91A (Human immunodeficiency virus type 1 group M subtype B, UniProt P03366, Q690A). Briefly: Inhibition of reverse transcription by ddNTP inhibitors, Q91A mutant. Format: biochemical. The settings on record: for Ki: 37 °C 3 min; for IC50: IC50=Ki(1+[S]/Km).
Assay [2] concerns the target T2, HIV-1 RT Q91A+M184V (Human immunodeficiency virus type 1 group M subtype B, UniProt P03366, M783V/Q690A). Briefly: Inhibition of reverse transcription by ddNTP inhibitors, Q91A+M184V mutant. It is filed as biochemical. The settings on record: for Ki: 37 °C 3 min; for IC50: IC50=Ki(1+[S]/Km).
The target in assay [3] is T3, HIV-1 RT Q91N (Human immunodeficiency virus type 1 group M subtype B, UniProt P03366, Q690N). In words: Inhibition of reverse transcription by ddNTP inhibitors, Q91N mutant. Format: biochemical. The following applies: for Ki: 37 °C 3 min; for IC50: IC50=Ki(1+[S]/Km). The gist of the method: (§1)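 Recombinant heterodimeric HIV-1 RT (p66 with N-terminally His-tagged p51), mutation present in both subunits, used at 10 nM. The enzyme was preincubated with 100 nM poly rA.dT18 or poly rC-dG18 for 2 min at 25 °C. Synthesis was started with Mg-complexed 10 μM [3H]dTTP or dGTP (1 μCi per assay) plus varied ddTTP or ddGTP, then run 3 min at 37 °C. Reactions were stopped with cold 5% TCA/5 mM PPi, collected on GF/B filters and counted by scintillation. Ki came from percent inhibition using the competitive-inhibitor equation; IC50 = Ki(1+[S]/Km). Three independent experiments.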

Assay [4] deals with T4, HIV-1 RT M184V (Human immunodeficiency virus type 1 group M subtype B, UniProt P03366, M783V). In words: Inhibition of reverse transcription by ddNTP inhibitors, M184V mutant. The following applies: for Ki: 37 °C 3 min; for IC50: IC50=Ki(1+[S]/Km). It is filed as biochemical.
Assay [5] has as its target T5, wild type HIV-1 RT (Human immunodeficiency virus type 1 group M subtype B, UniProt P03366). Briefly: Inhibition of reverse transcription by ddNTP inhibitors, wild-type enzyme. The settings on record: WT; for Ki: 37 °C 3 min; for IC50: IC50=Ki(1+[S]/Km). It is filed as biochemical.
In assay [6] the target is T6, HIV-1 RT Q91N+M184V (Human immunodeficiency virus type 1 group M subtype B, UniProt P03366, M783V/Q690N). Briefly: Inhibition of reverse transcription by ddNTP inhibitors, Q91N+M184V mutant. Format: biochemical. The settings on record: for Ki: 37 °C 3 min; for IC50: IC50=Ki(1+[S]/Km). The essentials:
as §1

Assay [7] concerns the target T5, wild type HIV-1 RT. Briefly: Steady-state kinetics of polymerization, wild-type enzyme. Format: biochemical. The settings on record: WT, 25°C.
Assay [8] concerns the target T2, HIV-1 RT Q91A+M184V. In words: Steady-state kinetics of polymerization, Q91A+M184V mutant. The following applies: Q91A+M184V, 25°C. Format: biochemical.
Assay [9] concerns HIV-1 RT Q91A+M184V. The description is as above. Format: biochemical, human immunodeficiency virus type 1. The following applies: Q91A/M184V vs wild type; poly-rA.dT18 template, dTTP.
Assay [10] addresses T3, HIV-1 RT Q91N. Briefly: Steady-state kinetics of polymerization, Q91N mutant. It is filed as biochemical. The essentials:
(§2)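 Run at 25 °C with 40 nM mutant RT and 100 nM poly rA.dT18 or poly rC.dG18, each prepared by annealing equimolar template and primer at 20 μM. Buffer was 50 mM Tris-HCl pH 7.5, 2 mM MgCl2, 1 mM DTT and 100 μg/mL BSA. Complementary dTTP or dGTP was varied, with [3H]dTTP specific activity set using unlabeled dTTP. Reactions were started with MgCl2 and stopped with ice-cold 5% TCA at set times, then filtered and scintillation-counted. Km and Vmax came from Eadie-Hofstee plots of initial velocities; kcat = Vmax/[E].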

Assay [11] concerns the target T6, HIV-1 RT Q91N+M184V. In words: Steady-state kinetics of polymerization, Q91N+M184V mutant. Format: biochemical. The settings on record: 25°C. The gist of the method:
as §2

The target of assay [12] is T1, HIV-1 RT Q91A. Briefly: Steady-state kinetics of polymerization, Q91A mutant. Format: biochemical. The settings on record: Q91A, 25°C.
In assay [13] the test system is HIV-1 RT Q91A. The description is as above. The following applies: Q91A vs wild type; poly-rA.dT18 template, dTTP. It is filed as biochemical, human immunodeficiency virus type 1.
Assay [14] deals with T4, HIV-1 RT M184V. Briefly: Steady-state kinetics of polymerization, M184V mutant. Format: biochemical. The following applies: 25°C.
[15] abbreviates: poly rC-dG18 100 nM, dGTP 10 μM.
[16] abbreviates: poly rA.dT18 100 nM, dTTP 10 μM.
The mark [17] stands for this setting: Poly rA.dT18 template-primer, dTTP substrate.
The mark [18] stands for this setting: Poly rC.dG18 template-primer, dGTP substrate.

By Ki is commonly meant a measure of affinity in units of concentration, obtained from inhibition or displacement. High values mean weaker binding, low ones tighter binding. The IC50 is the midpoint of a concentration-inhibition curve. High values mean weaker potency in that assay, low ones greater potency in that assay. Turning to `Nc1nc2c(ncn2[C@H]2CC[C@@H](COP(=O)(O)OP(=O)(O)OP(=O)(O)O)O2)c(=O)[nH]1` [ddGTP], the Ki is 885 nM at HIV-1 RT Q91A [1] (setting [15]); 418 nM at HIV-1 RT Q91A+M184V [2] (setting [15]); 476 nM on HIV-1 RT Q91N [3] (setting [15]); 403 nM at HIV-1 RT M184V [4] (setting [15]); 112 nM on wild type HIV-1 RT [5] (setting [15]); 130 nM on HIV-1 RT Q91N+M184V [6] (setting [15]). Further, the IC50 was 1240 nM against HIV-1 RT Q91A [1] (setting [15]); 491 nM on HIV-1 RT Q91A+M184V [2] (setting [15]); 1090 nM on HIV-1 RT Q91N [3] (setting [15]); 900 nM at HIV-1 RT M184V [4] (setting [15]); 308 nM against wild type HIV-1 RT [5] (setting [15]); 285 nM against HIV-1 RT Q91N+M184V [6] (setting [15]).
Turning to `Cc1cn([C@H]2CC[C@@H](COP(=O)(O)OP(=O)(O)OP(=O)(O)O)O2)c(=O)[nH]c1=O` [ddTTP], the inhibition constant (Ki) on HIV-1 RT Q91A [1] (setting [16]) amounted to 76 nM; at HIV-1 RT Q91A+M184V [2] (setting [16]), 45 nM; on HIV-1 RT Q91N [3] (setting [16]) it was 62 nM; at HIV-1 RT M184V [4] (setting [16]), 18 nM; on wild type HIV-1 RT [5] (setting [16]), 4 nM; on HIV-1 RT Q91N+M184V [6] (setting [16]) it was 12 nM. For the same compound, the IC50 on HIV-1 RT Q91A [1] (setting [16]) is 101 nM; against HIV-1 RT Q91A+M184V [2] (setting [16]), 57 nM; at HIV-1 RT Q91N [3] (setting [16]), 150 nM; against HIV-1 RT M184V [4] (setting [16]), 69 nM; against wild type HIV-1 RT [5] (setting [16]), 17 nM; at HIV-1 RT Q91N+M184V [6] (setting [16]) it was 36 nM.
In the case of `Cc1cn([C@H]2C[C@H](O)[C@@H](COP(=O)(O)OP(=O)(O)OP(=O)(O)O)O2)c(=O)[nH]c1=O` [dTTP], the KmdTTP at wild type HIV-1 RT [7] (Poly rA.dT18 template-primer) stood at 3.0 ± 1.1 µM; on HIV-1 RT Q91A+M184V [8] (Poly rA.dT18 template-primer), 37.0 ± 4.0 µM; on HIV-1 RT Q91N [10] (Q91N, Poly rA.dT18 template-primer, 25°C), 7.0 ± 1.5 µM; at HIV-1 RT Q91N+M184V [11] (Poly rA.dT18 template-primer) it was 5.0 ± 1.0 µM; at HIV-1 RT Q91A [12] (Poly rA.dT18 template-primer), 30.0 ± 3.5 µM; at HIV-1 RT M184V [14] (Poly rA.dT18 template-primer), 3.5 ± 1.2 µM. In addition, the Kcat was 0.39 ± 0.6 s⁻¹ on wild type HIV-1 RT [7] (setting [17]); 0.23 ± 0.07 s⁻¹ at HIV-1 RT Q91A+M184V [8] (setting [17]); 0.25 ± 0.08 s⁻¹ on HIV-1 RT Q91N [10] (Q91N, Poly rA.dT18 template-primer, dTTP substrate, 25°C); 0.27 ± 0.11 s⁻¹ at HIV-1 RT Q91N+M184V [11] (setting [17]); 0.10 ± 0.03 s⁻¹ at HIV-1 RT Q91A [12] (setting [17]); 0.53 ± 0.12 s⁻¹ at HIV-1 RT M184V [14] (setting [17]). For the same compound, the figures for the “decrease in the catalytic efficiency” value in the assay with HIV-1 RT Q91A+M184V [9] and in the assay on HIV-1 RT Q91A [13] were 43 fold and 21 fold, respectively.
Regarding `Nc1nc2c(ncn2[C@H]2C[C@H](O)[C@@H](COP(=O)(O)OP(=O)(O)OP(=O)(O)O)O2)c(=O)[nH]1` [dGTP], the KmdGTP at wild type HIV-1 RT [7] (Poly rC.dG18 template-primer) was determined as 6.0 ± 1.4 µM; at HIV-1 RT Q91A+M184V [8] (Poly rC.dG18 template-primer), 57.0 ± 5.0 µM; on HIV-1 RT Q91N [10] (Q91N, Poly rC.dG18 template-primer, 25°C), 8.0 ± 2.1 µM; at HIV-1 RT Q91N+M184V [11] (Poly rC.dG18 template-primer), 8.0 ± 1.8 µM; on HIV-1 RT Q91A [12] (Poly rC.dG18 template-primer), 25.0 ± 4.0 µM; at HIV-1 RT M184V [14] (Poly rC.dG18 template-primer), 8.0 ± 2.2 µM. The Kcat was 0.15 ± 0.019 s⁻¹ at wild type HIV-1 RT [7] (setting [18]); 0.06 ± 0.010 s⁻¹ on HIV-1 RT Q91A+M184V [8] (setting [18]); 0.02 ± 0.002 s⁻¹ on HIV-1 RT Q91N [10] (Q91N, Poly rC.dG18 template-primer, dGTP substrate, 25°C); 0.04 ± 0.012 s⁻¹ at HIV-1 RT Q91N+M184V [11] (setting [18]); 0.02 ± 0.006 s⁻¹ at HIV-1 RT Q91A [12] (setting [18]); 0.08 ± 0.011 s⁻¹ on HIV-1 RT M184V [14] (setting [18]). Also, the “decrease in catalytic efficiency” value on HIV-1 RT Q91N [10] (Q91N vs wild type, poly rC template, range given jointly for Q91N and Q91N/M184V) is listed as 5–10 fold.
